Only some compounds are listed: those with a hit (about 2.9% of all), similar ones and a draw of the others.
Kir21 block: blocks the mouse Kir2.1 inward-rectifier potassium channel. P35561. 310,000 compounds, 0.85% hits. HEK293-Kir2.1, FluxOR thallium flux fluorescence; active compounds read low. B-score at 10 µM. AID 1672;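 active means fluorescence ratio B-score at or below minus 3 SD of library scores, with starting-brightness B-score within 2 SD, cut at about -4.2 in these data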;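 further: channel flux triggered by added potassium and thallium sulfate stimulus; B-score of peak minus minimum fluorescence over baseline after thallium stimulus; more negative B-score means stronger Kir2.1 block with less thallium influx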
Target sequence (P35561 whole entry, looked up): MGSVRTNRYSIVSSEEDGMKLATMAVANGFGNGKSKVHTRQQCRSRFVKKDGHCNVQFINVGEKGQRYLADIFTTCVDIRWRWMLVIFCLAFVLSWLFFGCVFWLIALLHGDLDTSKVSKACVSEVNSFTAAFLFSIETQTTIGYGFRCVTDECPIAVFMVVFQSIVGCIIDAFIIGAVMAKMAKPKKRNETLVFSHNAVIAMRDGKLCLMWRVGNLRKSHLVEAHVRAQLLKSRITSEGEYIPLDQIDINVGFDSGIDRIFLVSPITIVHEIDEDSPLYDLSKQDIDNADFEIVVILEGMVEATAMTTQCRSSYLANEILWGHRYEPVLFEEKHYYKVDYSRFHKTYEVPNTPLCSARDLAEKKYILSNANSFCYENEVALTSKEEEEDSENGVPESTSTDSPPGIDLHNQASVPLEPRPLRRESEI
TRPC4 PAM: TRPC4 (mouse) allosteric potentiation. Q9QUQ5. HEK293 TRPC4beta/mu-opioid, DAMGO EC20, Fluo-4 Ca2+ flux; active compounds read high. B-score at 10 µM. 310,000 compounds, 0.42% hits;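 active means B-score of calcium response area above 5 SD of library B-scores, with initial fluorescence ratio within 5 SD of library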
TRPC4 agonist: TRPC4 (mouse) channel activation. 310,000 compounds, 0.49% hits. B-score at 10 µM. Q9QUQ5. AID 2237. HEK293 TRPC4beta/mu-opioid, Fluo4 calcium fluorescence; active compounds read high;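 active means B-score above 5 SD of library B-scores, and initial fluorescence ratio not above library mean plus 5 SD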;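 further: positive B-score marks a calcium rise read as TRPC4 activation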
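Assay system – TRPC4beta and mu-opioid receptor HEK293 stable cells · Measured by – Fluo4 fluorescence, kinetic · Schedule – dye loading 45 min room temperature, 110 s kinetic read · Read-out – B-scored integrated calcium fluorescence ratio · Controls – buffer and maximal DAMGO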
TRPC4 inh: blocks the mouse TRPC4 cation channel | Q9QUQ5 | 300,000 compounds, 0.39% hits | HEK293 TRPC4beta/mu-opioid, DAMGO-evoked Fluo4 calcium flux; active compounds read low | B-score at 10 µM | AID 2247;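 active means B-score over 3 SD under the library average, no early fluorescence shift, positive overall ratio signal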
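Assay system: TRPC4beta/mu-opioid receptor HEK293 cell line; compound dosing: single concentration per test compound; detection: Fluo4 Ca2+ flux fluorescence; evaluation: per-well B score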
TRPC6 activator: mouse TRPC6 channel activation; B-score at 10 µM; Q61143; AID 2550; 310,000 compounds, 0.13% hits; HEK293-TRPC6 membrane potential dye fluorescence; active compounds read high;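 active means B-score of the integrated fluorescence ratio above library mean plus 3 SD, and starting fluorescence ratio within library mean plus 5 SD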;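 further: higher score means more depolarization so channel activation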
TRPC6 inh: inhibitors of mouse TRPC6 channel; B-score at 10 µM; HEK293-TRPC6, membrane potential dye, ACh-evoked depolarization; active compounds read low; 310,000 compounds, 1.1% hits; Q61143;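 active means B-score under library mean minus 3 SD, initial fluorescence not abnormally high, positive integrated signal ratio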;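 further: B-score derived from integrated fluorescence ratio over the kinetic read; more negative B-score means stronger inhibition of depolarization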
Large screens that a line does not name were inactive.

CCCCCOc1ccc(/C(C)=N/NC2=NCCN2)cc1	none
CN(Cc1ccc(F)cc1)C(=O)c1sccc1-c1ccccc1	Kir21 block -7.8
CC(C)(C)c1cc(O)c(C(C)(C)C)cc1O	TRPC4 agonist 94
COc1cccc(CN2CCNC(=O)C2CC(=O)N(C)CCc2ccccn2)c1OC (stereo not given)	TRPC4 agonist 93
CN1CCN(CCCNC(=O)c2cc3c(-c4ccc(Cl)cc4)nn(C)c3s2)CC1	TRPC4 PAM 11
C/C(=N/NC(=O)c1cc(-c2ccccc2)nc2c(Cl)cccc12)c1cccnc1	none
COc1ccccc1/C=C1\SC(=S)N(CCC(=O)NCCCn2ccnc2)C1=O	Kir21 block -4.5
C/C=C/c1ccc(OCCNCc2ccccc2)c(OC)c1	none
COc1ccccc1NC(=O)C(C)OC(=O)COc1cccc2c1OC(C)(C)C2 (stereo not given)	Kir21 block -4.6
COc1ccc2[nH]c(=O)c(CN(C(=O)c3cccnc3)c3ccccc3C)cc2c1	none
Cc1cc(N2CCCCC2)nc(N)n1	TRPC4 agonist 80
Cc1ccc(CCC(=O)Nc2ccccc2C(=O)O)o1	none
O=C(NCc1cccnc1)C1CCCN(Cc2cnn(-c3ccccc3)c2-n2cccc2)C1 (stereo not given)	TRPC4 agonist 87
COCCNc1cc(C)nc2cc(-c3ccc(C)cc3)nn12	none
CC(C)CN(C(=O)CSc1nnnn1-c1ccccc1)c1c(N)n(CC(C)C)c(=O)[nH]c1=O	none
CN(CC(=O)Nc1ccc(SC(F)F)cc1)C1CCCCC1	TRPC4 inh -6
CCC(C)n1c(=N)c(C#N)cc2c(=O)n3ccccc3nc21 (stereo not given)	none
CCN(CC)CCN(C(=O)c1ccc2c(c1)CCCC2)c1nc2ccc(F)cc2s1	none
CCOC(=O)CNC(=O)Cn1cnc2c(oc3ccccc32)c1=O	none
COc1ccc(/C=C2\SC(=S)N(C(Cc3ccccc3)C(=O)O)C2=O)cc1 (stereo not given)	TRPC4 inh -8
CC(C)OC(=O)c1ccccc1C(=O)c1ccc(N)c([N+](=O)[O-])c1	Kir21 block -5.3
COc1cccc(-c2c(C(=O)N/N=C(\C)c3cccnc3)nnn2-c2nonc2N)c1	none
CCCn1c(COc2ccccc2OC)nc2ccccc21	Kir21 block -4.3
Cc1ccc2nc(NC(=O)c3ccc(NS(=O)(=O)c4cccs4)cc3)sc2c1	none
N=c1c(C(=O)NCc2ccc(F)cc2)cc2c(=O)n3ccccc3nc2n1Cc1ccco1	TRPC4 PAM 15
O=S(=O)(c1ccccc1)N1CCCC1c1cccs1 (stereo not given)	Kir21 block -5.44
CN1CCN(Cc2nc3ccccc3n2C)CC1CCO (stereo not given)	TRPC4 PAM 19
COc1ccc(CCNC(=O)Cn2cccc2C(=O)c2ccccc2)cc1OC	none
CC(C)Cn1c(=O)c(C(=O)N/N=C/c2cccc(F)c2)c(O)c2ccccc21	none
CN(C)c1ccc(N=Nc2ccccc2C(=O)OCC(=O)N(C)C2CCCCC2)cc1	TRPC4 PAM 11
O=C(c1ccco1)N1CCCC(c2nc3c(nnn3Cc3c(Cl)cccc3Cl)c(=O)[nH]2)C1 (stereo not given)	none
Cc1cc(Cl)c2oc(C(=O)N(C)Cc3nccn3C)c(C)c2c1	TRPC4 inh -7
Cc1nc(NC(=O)CCN2C(=O)C3CC=CCC3C2=O)sc1C (stereo not given)	none
COc1cc(F)c(S(=O)(=O)N2CCOc3ccccc32)cc1OC	Kir21 block -5.3
Cn1c(N)c(N2CCN(c3ccccc3)CC2)c(=O)[nH]c1=O	none
Cc1nn(-c2nnc(NCc3ccccc3)nn2)c(C)c1Br	TRPC4 PAM 17
CCN(CC)S(=O)(=O)c1cccc(NC(=O)CN(C)Cc2cccc(OC)c2)c1	none
NNC(=O)c1ccc(N2CCc3ccccc32)c([N+](=O)[O-])c1	none
O=C(CN1CCN(S(=O)(=O)c2ccc(Br)cc2)CC1)N/N=C/c1cccnc1	none
OCC[C@@H]1C[C@@H](O)[C@H](O)[C@@]2(Cc3ccccc3O2)O1	none

Bioassay records from PubChem BioAssay.
